Results published in ChEMBL document CHEMBL4024779, “Novel Terminal Bipheny-Based Diapophytoene Desaturases (CrtN) Inhibitors as Anti-MRSA/VISR/LRSA Agents with Reduced hERG Activity” (J Med Chem, 2018).
Residue numbers refer to the chain shown, from its start. Converted amounts (≈) assume the structure as drawn. The source made the active and inactive calls. No cut-off for these calls is given here.

Key:
[1] = Half life in human liver microsomes at 2 uM after 60 mins in presence of NADPH by LC-MS/MS method; type: ADME, microsome; conditions: liver microsomes
Liver = experiment: In-vitro intrinsic clearance in human liver microsomes at 2 uM after 60 mins in presence of NADPH by LC-MS/MS method; type: ADME, microsome; conditions: 1 h
Staphylococcus aureus [2] = experiment: Antibacterial activity against Staphylococcus aureus Newman after 24 hrs by broth dilution method; type: functional
Trichophyton verrucosum = experiment: In vitro antifungal activity against Trichophyton verrucosum after 7 days by serial dilution method; type: functional; conditions: 168 h
[3] = biological target: T1, 4,4'-diapophytoene desaturase (4,4'-diaponeurosporene-forming) (Staphylococcus aureus (strain Newman), UniProt O07855); experiment: Inhibition of Staphylococcus aureus Newman 6His-tagged CrtN expressed in Escherichia coli BL21 (DE3)/pET28a::CrtN assessed as reduction in staphyloxanthin levels using diapophytoene as substrate after overnight incubation by spectrophotometric analysis; design: species or system Staphylococcus aureus subsp. aureus str. Newman
T1 sequence (O07855 whole entry): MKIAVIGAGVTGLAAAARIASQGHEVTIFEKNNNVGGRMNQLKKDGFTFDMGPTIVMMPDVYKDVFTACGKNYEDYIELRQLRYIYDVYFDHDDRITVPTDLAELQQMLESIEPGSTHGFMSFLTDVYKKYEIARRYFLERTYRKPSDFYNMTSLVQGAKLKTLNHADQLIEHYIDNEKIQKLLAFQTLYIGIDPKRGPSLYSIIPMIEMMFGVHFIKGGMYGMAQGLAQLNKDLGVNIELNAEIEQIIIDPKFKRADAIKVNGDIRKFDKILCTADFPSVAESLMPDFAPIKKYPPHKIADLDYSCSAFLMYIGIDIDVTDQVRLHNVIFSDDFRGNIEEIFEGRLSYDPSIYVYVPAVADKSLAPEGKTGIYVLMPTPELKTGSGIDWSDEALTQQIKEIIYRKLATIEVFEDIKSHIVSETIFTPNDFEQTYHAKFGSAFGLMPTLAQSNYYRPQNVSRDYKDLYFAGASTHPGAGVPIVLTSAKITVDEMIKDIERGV

[4] = biological target: T2, 4,4'-diapophytoene desaturase (4,4'-diaponeurosporene-forming) (Staphylococcus aureus (strain MW2), UniProt Q8NUQ6); experiment: Inhibition of CrtN in methicillin-resistant Staphylococcus aureus USA400 MW2 assessed as reduction in staphyloxanthin levels after 48 hrs by spectrophotometric method-based pigment inhibition assay; design: species or system Staphylococcus aureus subsp. aureus MW2
T2 sequence (Q8NUQ6 whole entry): T1 sequence (O07855 whole entry) with R500Q

Trichophyton rubrum = experiment: In vitro antifungal activity against Trichophyton rubrum after 7 days by serial dilution method; type: functional; conditions: 168 h
[5] = Inhibition of CrtN in methicillin-resistant Staphylococcus aureus NRS271 assessed as reduction in staphyloxanthin levels after 48 hrs by spectrophotometric method-based pigment inhibition assay
[6] = test system: Trichophyton mentagrophytes; experiment: In vitro antifungal activity against Trichophyton mentagrophytes after 7 days by serial dilution method; type: functional; conditions: 168 h
Nannizzia gypsea = experiment: In vitro antifungal activity against Microsporum gypseum after 7 days by serial dilution method; type: functional; conditions: 168 h
[7] = biological target: T3, 4,4'-diapophytoene desaturase (4,4'-diaponeurosporene-forming) (Staphylococcus aureus (strain USA300), UniProt Q2FDU6); experiment: Inhibition of CrtN in methicillin-resistant Staphylococcus aureus LAC USA300 assessed as reduction in staphyloxanthin levels after 48 hrs by spectrophotometric method-based pigment inhibition assay
T3 sequence (Q2FDU6 whole entry): T1 sequence (O07855 whole entry)

[8] = biological target: Voltage-gated inwardly rectifying potassium channel KCNH2 (Homo sapiens, UniProt Q12809); experiment: Inhibition of human ERG expressed in CHO cells at -80 mV holding potential after 3 mins by QPatch test; type: cell-based
[9] = biological target: T4, 4,4'-diapophytoene desaturase (4,4'-diaponeurosporene-forming) (Staphylococcus aureus (strain Mu50 / ATCC 700699), UniProt Q99R76); experiment: Inhibition of CrtN in methicillin-resistant Staphylococcus aureus Mu50 assessed as reduction in staphyloxanthin levels after 48 hrs by spectrophotometric method-based pigment inhibition assay; design: species or system Staphylococcus aureus subsp. aureus Mu50
T4 sequence (Q99R76 whole entry): T1 sequence (O07855 whole entry)

[10] = Aqueous solubility of compound after 24 hrs by HPLC method; type: physicochemical
[11] = biological target: 4,4'-diapophytoene synthase (Staphylococcus aureus, UniProt A9JQL9); experiment: Inhibition of CrtM in Staphylococcus aureus assessed as reduction in staphyloxanthin levels after 72 hrs by spectrophotometric method
Staphylococcus aureus [12] = experiment: In vivo anti-virulence activity against methicillin-resistant Staphylococcus aureus LRSA56 infected in BALB/c mouse model assessed as reduction in bacterial load in kidney at 0.4 mg bid for 3.5 days administered intraperitoneally 6 hrs post infection by serial dilution method relative to control; type: functional, organism-based
Method in brief: (§1)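 Mice were infected by retro-orbital injection with LRSA56 (5.0 × 10^7 CFU) or LRSA202 (7.0 × 10^7 CFU). Compound was given intraperitoneally 6 h after infection. […] Log10 CFU was counted in kidneys and hearts, with groups compared by two-tailed Mann-Whitney test.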

Staphylococcus aureus [13] = experiment: In vivo anti-virulence activity against methicillin-resistant Staphylococcus aureus LRSA202 infected in BALB/c mouse model assessed as reduction in bacterial load in heart at 0.4 mg bid for 3.5 days administered intraperitoneally 6 hrs post infection by serial dilution method relative to control; type: functional, organism-based; method in brief: as §1
Staphylococcus aureus [14] = experiment: In vivo anti-virulence activity against methicillin-resistant Staphylococcus aureus LRSA56 infected in BALB/c mouse model assessed as reduction in bacterial load in heart at 0.4 mg bid for 3.5 days administered intraperitoneally 6 hrs post infection by serial dilution method relative to control; type: functional, organism-based; method in brief: as §1
Staphylococcus aureus [15] = experiment: In vivo anti-virulence activity against methicillin-resistant Staphylococcus aureus LRSA202 infected in BALB/c mouse model assessed as reduction in bacterial load in kidney at 0.4 mg bid for 3.5 days administered intraperitoneally 6 hrs post infection by serial dilution method relative to control; type: functional, organism-based; method in brief: as §1
Staphylococcus aureus [16] = experiment: In vivo anti-virulence activity against Staphylococcus aureus Mu50 infected in BALB/c mouse model assessed as reduction in bacterial load in kidney at 0.4 mg bid for 4.5 days administered […] 6 hrs post infection by serial dilution method relative to control; type: functional, organism-based
Staphylococcus aureus [17] = experiment: In vivo anti-virulence activity against methicillin-resistant Staphylococcus aureus Mu50 infected in BALB/c mouse model assessed as reduction in bacterial load in heart at 0.4 mg bid for 4.5 days administered intraperitoneally 6 hrs post infection by serial dilution method; type: functional, organism-based
Staphylococcus aureus [18] = experiment: In vivo anti-virulence activity against Staphylococcus aureus NRS271 infected in BALB/c mouse model assessed as reduction in bacterial load in kidney at 0.4 mg bid for 4.5 days administered orally 6 hrs post infection by serial dilution method relative to control; type: functional, organism-based
Staphylococcus aureus [19] = experiment: In vivo anti-virulence activity against methicillin-resistant Staphylococcus aureus LRSA202 infected in BALB/c mouse model assessed as reduction in bacterial load in kidney at 0.1 mg bid for 3.5 days administered intraperitoneally 6 hrs post infection by serial dilution method relative to control; type: functional, organism-based; method in brief: as §1
Staphylococcus aureus [20] = experiment: In vivo anti-virulence activity against methicillin-resistant Staphylococcus aureus NRS271 infected in BALB/c mouse model assessed as reduction in bacterial load in heart at 0.4 mg bid for 4.5 days administered intraperitoneally 6 hrs post infection by serial dilution method; type: functional, organism-based
Staphylococcus aureus [21] = experiment: In vivo anti-virulence activity against methicillin-resistant Staphylococcus aureus LRSA202 infected in BALB/c mouse model assessed as reduction in bacterial load in heart at 0.1 mg bid for 3.5 days administered intraperitoneally 6 hrs post infection by serial dilution method relative to control; type: functional, organism-based; method in brief: as §1
Staphylococcus aureus [22] = experiment: Chemo-sensitization activity in non-pigmented Staphylococcus aureus Newman assessed as increase in H2O2-induced bacterial death by measuring survival rate pre-incubated for 24 hrs followed by H2O2 addition measured after 30 mins by serial dilution method (reference value: 33.3%); type: functional
Method in brief: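 S. aureus Newman was pre-incubated with 1 µM compound, with N-acetylcysteine as antioxidant control, or mock-treated. Cells were then exposed to 1.5% H2O2. Percent bacterial survival was compared with the mock-treated culture.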

[23] = biological target: T5, 4,4'-diapophytoene desaturase (4,4'-diaponeurosporene-forming) (Staphylococcus aureus (strain MW2)) (UniProt Q8NUQ6); experiment: Inhibition of CrtN in methicillin-resistant Staphylococcus aureus USA400 MW2 assessed as increase in H2O2-induced bacterial death by measuring survival rate preincubated for 24 hrs followed by H2O2 addition measured after 30 mins by serial dilution method (reference value: 28.7%); conditions: Staphylococcus aureus subsp. aureus MW2
T5 sequence (whole entry): T1 sequence (O07855 whole entry) with R500Q
Method in brief: (§2)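 Bacteria pretreated with 1 µM inhibitor or mock; N-acetylcysteine-treated cells served as control. Cells then exposed to 1.5% H2O2, and percent survival determined.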

[24] = biological target: T6, 4,4'-diapophytoene desaturase (4,4'-diaponeurosporene-forming) (Staphylococcus aureus (strain USA300)) (UniProt Q2FDU6); experiment: Inhibition of CrtN in methicillin-resistant Staphylococcus aureus LAC USA300 assessed as increase in H2O2-induced bacterial death by measuring survival rate preincubated for 24 hrs followed by H2O2 addition measured after 30 mins by serial dilution method (reference value: 29.0%); method in brief: as §2
T6 sequence (whole entry): T1 sequence (O07855 whole entry)

[25] = biological target: T7, 4,4'-diapophytoene desaturase (4,4'-diaponeurosporene-forming) (Staphylococcus aureus (strain Mu50 / ATCC 700699)) (UniProt Q99R76); experiment: Inhibition of CrtN in methicillin-resistant Staphylococcus aureus Mu50 assessed as increase in H2O2-induced bacterial death by measuring survival rate at preincubated for 24 hrs followed by H2O2 addition measured after 30 mins by serial dilution method (reference value: 29.0%); conditions: Staphylococcus aureus subsp. aureus Mu50; method in brief: as §2
T7 sequence (whole entry): T1 sequence (O07855 whole entry)

Chain of 4,4'-diapophytoene synthase (A9JQL9 whole entry): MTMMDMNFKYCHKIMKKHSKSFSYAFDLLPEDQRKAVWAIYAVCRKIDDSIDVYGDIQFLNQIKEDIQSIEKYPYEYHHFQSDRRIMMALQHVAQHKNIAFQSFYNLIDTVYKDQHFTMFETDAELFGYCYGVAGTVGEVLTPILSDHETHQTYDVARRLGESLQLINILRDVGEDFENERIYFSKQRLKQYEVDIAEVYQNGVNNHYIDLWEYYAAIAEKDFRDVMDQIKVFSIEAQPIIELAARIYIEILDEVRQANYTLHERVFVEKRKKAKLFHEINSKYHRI
Chain of Voltage-gated inwardly rectifying potassium channel KCNH2 (Q12809 whole entry): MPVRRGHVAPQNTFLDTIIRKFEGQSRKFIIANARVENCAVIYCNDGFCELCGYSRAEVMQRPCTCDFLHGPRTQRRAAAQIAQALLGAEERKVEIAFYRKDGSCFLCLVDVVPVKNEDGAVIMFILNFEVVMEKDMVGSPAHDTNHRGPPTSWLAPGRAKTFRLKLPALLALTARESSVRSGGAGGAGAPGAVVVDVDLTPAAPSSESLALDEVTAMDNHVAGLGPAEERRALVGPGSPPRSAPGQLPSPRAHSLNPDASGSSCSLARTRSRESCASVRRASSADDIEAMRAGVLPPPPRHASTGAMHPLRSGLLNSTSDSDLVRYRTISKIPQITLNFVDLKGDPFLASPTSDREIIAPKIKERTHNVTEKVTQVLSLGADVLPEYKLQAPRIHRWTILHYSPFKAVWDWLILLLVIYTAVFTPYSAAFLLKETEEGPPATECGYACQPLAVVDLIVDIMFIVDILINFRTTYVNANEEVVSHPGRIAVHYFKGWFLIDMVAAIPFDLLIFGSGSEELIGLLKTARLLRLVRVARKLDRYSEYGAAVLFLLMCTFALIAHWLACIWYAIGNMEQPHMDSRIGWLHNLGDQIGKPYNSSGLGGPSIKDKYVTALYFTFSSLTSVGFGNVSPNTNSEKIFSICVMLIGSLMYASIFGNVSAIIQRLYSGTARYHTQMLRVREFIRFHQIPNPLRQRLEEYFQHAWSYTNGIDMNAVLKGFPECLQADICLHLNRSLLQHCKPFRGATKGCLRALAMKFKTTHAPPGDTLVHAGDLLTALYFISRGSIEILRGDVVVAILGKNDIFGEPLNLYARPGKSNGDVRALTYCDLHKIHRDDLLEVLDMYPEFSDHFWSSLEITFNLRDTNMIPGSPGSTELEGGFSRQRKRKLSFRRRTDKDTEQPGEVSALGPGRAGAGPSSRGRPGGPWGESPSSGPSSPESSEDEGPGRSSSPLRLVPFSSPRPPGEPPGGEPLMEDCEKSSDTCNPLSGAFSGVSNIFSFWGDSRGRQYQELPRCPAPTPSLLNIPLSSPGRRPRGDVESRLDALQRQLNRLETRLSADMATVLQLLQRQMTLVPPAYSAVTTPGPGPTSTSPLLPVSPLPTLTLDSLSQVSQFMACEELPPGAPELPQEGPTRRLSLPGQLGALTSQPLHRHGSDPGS

Cc1ncc2n1-c1ccc(Cl)cc1C(c1ccccc1F)=NC2 [MIDAZOLAM]
half-life at 2 µM [1]: 4.2 min
CLH (Liver): 330 µL/min/mg

OO [HYDROGEN PEROXIDE]
MIC (Staphylococcus aureus [2]): 0.15%

CN(C/C=C/c1ccc(C(F)(F)F)cc1)Cc1cccc2ccoc12.Cl
MIC80 (Trichophyton verrucosum): > 64 µg/mL
IC50 [3]: 300 nM
IC50 [4]: 3.4 nM
MIC80 (Trichophyton rubrum): 16 µg/mL
IC50 [5]: 6.7 nM
MIC80 [6]: > 64 µg/mL
MIC80 (Nannizzia gypsea): 32 µg/mL
IC50 [7]: 5.5 nM
IC50 [8]: 3700 nM
IC50 [9]: 0.4 nM
solubility at 24 h [10]: 10000 µg/mL

O=P(O)(O)C(CCCc1cccc(Oc2ccccc2)c1)S(=O)(=O)O (centres undefined)
IC50 [11]: 110 nM

CN[C@H](CC(C)C)C(=O)N[C@H]1C(=O)N[C@@H](CC(N)=O)C(=O)N[C@H]2C(=O)N[C@H]3C(=O)N[C@H](C(=O)N[C@H](C(=O)O)c4cc(O)cc(O)c4-c4cc3ccc4O)[C@H](O)c3ccc(c(Cl)c3)Oc3cc2cc(c3O[C@@H]2O[C@H](CO)[C@@H](O)[C@H](O)[C@H]2O[C@H]2C[C@](C)(N)[C@H](O)[C@H](C)O2)Oc2ccc(cc2Cl)[C@H]1O
Activity (Staphylococcus aureus [12]): Active
Activity (Staphylococcus aureus [13]): Active
Activity (Staphylococcus aureus [14]): Active
Activity (Staphylococcus aureus [15]): Active
Activity (Staphylococcus aureus [16]): Active
Activity (Staphylococcus aureus [17]): Active

CC(=O)NC[C@H]1CN(c2ccc(N3CCOCC3)c(F)c2)C(=O)O1
Activity (Staphylococcus aureus [18]): Active
Activity (Staphylococcus aureus [19]): Active
Activity (Staphylococcus aureus [13]): Active
Activity (Staphylococcus aureus [15]): Active
Activity (Staphylococcus aureus [16]): Active
Activity (Staphylococcus aureus [17]): Active
Activity (Staphylococcus aureus [20]): Active
Activity (Staphylococcus aureus [21]): Active

CC(=O)N[C@@H](CS)C(=O)O [ACETYLCYSTEINE]
Survival (Staphylococcus aureus [22]): 51.3%
Survival [23]: 54.3%
Survival [24]: 52%
Survival [25]: 53%

CC[C@H]1OC(=O)[C@H](C)[C@@H](O[C@H]2C[C@@](C)(OC)[C@@H](O)[C@H](C)O2)[C@H](C)[C@@H](O[C@@H]2O[C@H](C)C[C@H](N(C)C)[C@H]2O)[C@](C)(O)C[C@@H](C)C(=O)[C@H](C)[C@@H](O)[C@]1(C)O [ERYTHROMYCIN]
MIC (Staphylococcus aureus [2]; Staphylococcus aureus, Newman, 24 h, read-out: MIC): 0.125 µg/mL (≈ 0.17 µM)
